Source: PubChem
Only some compounds are listed: those with a hit (about 1.7% of all), similar ones and a draw of the others.
SUMO1-SIM PPI = modulators of human SUMO1-mediated protein-protein interactions; P63165; SUMO1 binding to a labelled peptide, TR-FRET, 1 h; inhibition, % at 20 µM; 360,000 compounds, 0.33% hits; AID 602429; in the data active = inhibition above about 37%
Scp-1 inhibitor = blocks human Scp-1 phosphatase activity | Recombinant Scp1, phosphopeptide, malachite green phosphate absorbance | 340,000 compounds, 0.88% hits | inhibition, % at 20 µM | AID 493091;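 active = inhibition above about 50% at 20 µM, limit read from the data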
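System: truncated SCP-1 phosphatase (76-261aa); medium: Tris acetate buffer pH 5.5 with MgCl2 and Tween-20; incubation: 45 min room-temperature reaction, 5 min colour, 30 min stabiliser; compound: single 20 µM dose, 1% DMSO; reagent: Phosphorylated 17-residue peptide substrate; read-out: % inhibition at 20 µM; technique: colorimetric free-phosphate detection, absorbance 630 nm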
STEP block = STEP (human) phosphatase inhibition; P54829; recombinant STEP, OMFP fluorogenic substrate, fluorescence; inhibition, % at 20 µM; 360,000 compounds, 0.25% hits; AID 588621;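 active = inhibition at 20 µM, scaled per plate between control wells, above about 37%, limit read from the data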
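System: isolated STEP enzyme; schedule: 20 min enzyme reaction at room temperature, protected from light; medium: Bis-Tris buffer pH 6.0, 2.5 mM DTT, 0.005% Tween 20; signal: fluorescence, 480/540 nm; dosing: single compound dose of 20 µM, 1% DMSO final; also added: OMFP substrate, 25 µM final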
DNMT1 block = DNMT1 (human) enzyme inhibition. 360,000 compounds, 0.83% hits. DNMT1 molecular beacon, Hinp1I cleavage, fluorescence. inhibition (reported as % activation of signal), % at 10 µM. P26358; in the data active = inhibition above about 50%
LMPTP block = blocks human LMPTP phosphatase; inhibition, % at 20 µM; 360,000 compounds, 0.22% hits; recombinant LMPTP-A, OMFP fluorogenic substrate, fluorescence intensity;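 active = compounds that cut the enzyme signal by at least half of the control window in the single-dose screen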
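material = LMPTP-A | quantity = 0.625 nM enzyme | reagent = OMFP substrate, 400 µM final | buffer or medium = Bis-Tris pH 6.0, DTT, detergent | detection = endpoint fluorescence intensity from OMFP dephosphorylation | dosing = single 20 µM dose | read-out basis = % inhibition relative to no-enzyme and uninhibited control wells | control set = no-enzyme and uninhibited controls | timing = 50 min at room temperature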
Scp1 confirm = Scp-1 (human) inhibition, single-dose confirmed. shares compounds with Scp-1 inhibitor. recombinant SCP-1 catalytic domain, phosphate release, malachite green absorbance. inhibition, % at 20 µM. 2,500 compounds, 61% hits. AID 540281
Scp-1 MG ctr = interferes with malachite green readout, flagging false Scp-1 hits; shares compounds with Scp-1 inhibitor; Colorimetric interference counterscreen, malachite green absorbance 630 nm; apparent inhibition (interference), % at 20 µM; 2,500 tested, under 10 active;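 note: compounds added after enzyme reaction finished so only phosphate colour detection is probed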
Scp-1 Tm shift = Scp-1 (human) binding by thermal shift; shares compounds with Scp-1 inhibitor; Recombinant SCP1, Sypro Orange thermal shift Tm; thermal shift relative to vanadate control, % at 40 µM; 1,500 compounds, 25% hits; AID 540329;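 active = substances whose mean melting-temperature shift, as a percentage of the reference inhibitor's shift, reaches about 5.3%, limit read from the data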
Large screens that a line does not name were inactive (follow-up assays come after a bar, where shown).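 Rule for the calls, unless noted: active = inhibition of at least 30% at 20 µM; inactive = the rest.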

Clc1ccc(-c2nc3ccc(Br)cn3c2Cc2ccsc2)cc1	none (no result: Scp-1 inhibitor)
CCOC(=O)c1c(NC(=O)CSc2nnc(-c3c[nH]c4ccccc34)n2C)sc2c1CCCC2	Scp-1 inhibitor 52.6 | Scp1 confirm 32.1 | Scp-1 MG ctr inactive | Scp-1 Tm shift inactive
CC1(C(=O)NCc2ccccc2)CSCC(=O)N1CCc1c[nH]c2ccccc12 (centres undefined)	none (no result: Scp-1 inhibitor, STEP block, DNMT1 block)
O=C(CSc1nnc2ccccn12)NNC(=O)c1cccc([N+](=O)[O-])c1	none
COCCN1C(=O)c2oc3ccccc3c(=O)c2C1c1ccc(OC)c(OC)c1 (centres undefined)	Scp-1 inhibitor 60 | Scp1 confirm 44 | Scp-1 MG ctr inactive | Scp-1 Tm shift inactive
CCN(CC(=O)Nc1ccc(N2CCOCC2)cc1)C(=O)Cc1ccccc1	none
COc1ccc(/C=C(\NC(=O)c2ccccc2)C(=O)OC[C@@H]2CCC[N+]3(C)CCCCC23)cc1OC (some centres undefined)	Scp-1 inhibitor 102 | Scp1 confirm 89 | Scp-1 MG ctr inactive | Scp-1 Tm shift inactive
CCOc1ccc(C(=O)COC(=O)Cc2n[nH]c(=O)c3ccccc23)cc1	SUMO1-SIM PPI 48
CC(C)(C)NC(=O)C1c2ccccc2OCC(=O)N1CCCN1CCOCC1 (centres undefined)	none (no result: Scp-1 inhibitor, STEP block, DNMT1 block)
CN(C)S(=O)(=O)c1ccc(C(=O)OCC(=O)N2CC3(C)CC2CC(C)(C)C3)cc1 (centres undefined)	none
O=C(Nc1ccc(S(=O)(=O)Nc2nccs2)cc1)c1ccc(=O)[nH]c1	Scp-1 inhibitor 70 | Scp1 confirm 60 | Scp-1 MG ctr inactive | Scp-1 Tm shift 8.9
Cc1cc(Cl)c(S(=O)(=O)NC(C(=O)O)C(C)C)cc1OCC(=O)NC1CCCCC1 (centres undefined)	Scp-1 inhibitor 54 | Scp1 confirm 43 | Scp-1 MG ctr inactive | Scp-1 Tm shift inactive
O=C(NCC(=O)N(Cc1cccs1)C(C(=O)NC1CCCCC1)c1ccncc1)c1ccco1 (centres undefined)	Scp-1 inhibitor 51.6 | Scp1 confirm inactive | Scp-1 MG ctr inactive
COC(=O)COc1ccc(/C=C2/SC(=O)N(CC(=O)N3CCCC3)C2=O)cc1Br	none
CCOc1ccc(NC(=O)CN(C)C(=O)C2CC(=O)N(c3ccc4c(c3)OCCO4)C2)cc1OCC (centres undefined)	none
C/C(=N\NC(=O)c1cc(Cl)ccc1O)c1ccc(Br)s1	Scp-1 inhibitor 93 | Scp1 confirm 80 | Scp-1 MG ctr inactive | Scp-1 Tm shift inactive
O=C(CSc1nc2[nH]ncc2c(=O)[nH]1)Nc1ccccc1C(F)(F)F	Scp-1 inhibitor 50.8 | Scp1 confirm inactive | Scp-1 MG ctr inactive
CCCSc1nnc(NC(=O)CSc2nc3[nH]c(=O)cc(O)c3s2)s1	none
CC(=O)Oc1ccc(/C=C(\NC(=O)c2ccco2)C(=O)NCc2ccccc2)cc1	Scp-1 inhibitor 53.5 | Scp1 confirm inactive | Scp-1 MG ctr inactive
COc1cccc2c1C(=O)C=C(C)C2=O	none
CC(=O)Oc1ccc(-c2ccc(C(=O)NCCc3ccc(S(N)(=O)=O)cc3)cc2)cc1	none
COCCn1c(SCC(=O)Nc2sc(C)c(C)c2C#N)nnc1-c1ccc(OC)cc1	none
CC1NC(=O)NC1CCCCCC(=O)Nc1ccc(F)c(Cl)c1 (centres undefined)	none | Scp1 confirm inactive | Scp-1 MG ctr inactive
CCOC(=O)c1c(-c2ccco2)csc1NC(=O)COC(=O)c1cnccn1	Scp-1 inhibitor 60.1 | Scp1 confirm inactive | Scp-1 MG ctr inactive
CCOC(=O)CSc1nnc(-c2cc(OC)c(OC)c(OC)c2)o1	none
Cn1cc(/C=N/NC(=O)c2cc3cc(Br)ccc3o2)c2ccccc21	Scp-1 inhibitor 61.9 | Scp1 confirm inactive | Scp-1 MG ctr inactive
CN1CCN(c2ccc(C(CC(N)=O)NC(=O)Cc3ccc(Br)cc3)cc2[N+](=O)[O-])CC1 (centres undefined)	none
CCN(C(=O)c1ccc(S(=O)(=O)N2CCCC2)cc1)C1CCS(=O)(=O)C1 (centres undefined)	none
